A selection: hits, their analogues and other compounds. The true share with any hit is near 9.6%.
Ba/F3 V617F tox: loss of viability in JAK2V617F-driven Ba/F3 cells; actives 1.1% (n = 220,000); AID 1446; inhibition, % at 5.6 µM; Ba/F3 EpoR-JAK2V617F viability, ATP luminescence;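 active means inhibition above the campaign mean plus 3 SD over all tested compounds, cut at about 24% in these data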;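 further: cytokine-independent growth of Ba/F3 cells driven by EpoR plus mutant JAK2; 0% = DMSO-treated cells and 100% = JAK inhibitor I control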
L major viab: Leishmania major promastigote growth inhibition | actives 9% (n = 200,000) | inhibition, % at 10 µM | Leishmania major promastigotes, resazurin fluorescence viability | AID 1063; in the data active means inhibition above about 50%;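 further: promastigotes grown with compound for 44 hours at 28 °C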
BaF3 tox: counter-screen for JAK2V617F inhibitors: parental Ba/F3 viability inhibitors; CellTiter-Glo ATP luminescence; actives 1.1% (n = 220,000); inhibition, % at 5.6 µM; AID 1486;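 active means inhibition above a per-campaign cutoff, the mean inhibition of all tested compounds plus 3 SD, cut at about 27% in these data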;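 further: 0% = DMSO wells and 100% = JAK Inhibitor I control wells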
MT stabilizer: microtubule stabilization, imaging screen | HeLa tubulin immunostaining HCS, 24 h; share of cells brighter than vehicle mean+2SD | % tubulin-high responders, % at 10 µM | actives 0.83% (n = 200,000) | AID 2205;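 active means plate Z-score above 3 for both tubulin-high and condensed-nucleus cell shares, with cell loss under 80%, at 10 µM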;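 further: anti alpha tubulin signal scored within the nucleus-defined area of each cell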
APP 5UTR inh: APP translation inhibition; SH-SY5Y APP 5'UTR-luciferase reporter, luminescence; inhibition, % at 2 µM; actives 0.82% (n = 190,000); AID 1285;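 active means inhibition above a set limit, derived from the sample mean plus 3 SD, cut at about 45% in these data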
b-catenin transl: alters nuclear translocation of beta-catenin in HeLa cells | immunofluorescence imaging | nuclear translocation activity, % at 5 µM | actives 0.3% (n = 190,000) | AID 1665;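 active means nuclear translocation activity above 50% at 5 µM, with a well cell count of 50 or more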;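 further: per-cell ratio of nuclear to cytoplasmic median beta-catenin stain intensity; plate controls were DMSO negative control for no effect and GSK-3 inhibitor IX positive control for full effect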
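Test system: human HeLa cell line; Doses: 5 µM primary, 0.02–20 µM confirmation; Incubation: 24 h compound exposure, 37°C; Detection: beta-catenin immunofluorescence imaging with DAPI; Read-out: beta-catenin nuclear/cytoplasmic ratio, % activation.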
* marks the source's active call; other numbers are inactive results; . = no result shown.

SMILES	Ba/F3 V617F tox	L major viab	BaF3 tox	MT stabilizer	APP 5UTR inh	b-catenin transl
COc1ccccc1NC(=O)Nc1ccnn1Cc1cccs1	-2	-4	3	1	-10	0
COc1ccc(N2CCc3c(C)nc4c(OC)cccc4c32)cc1	87*	100*	78*	26*	86*	104*
Cn1nnnc1SCC(=O)Nc1ccc(S(=O)(=O)N2CCOCC2)cc1	-2	.	-2	.	.	-2
O=C(NC1CCCC1)C(c1ccsc1)N(Cc1ccco1)C(=O)Cc1cccs1 (stereo not drawn)	5	62*	7	2	-6	-5
CCN1C(=O)C(CC(=O)Nc2ccccc2)S/C1=N\c1ccccn1 (stereo not drawn)	-2	-3	1	2	-10	2
Cc1csc(NC(=O)CCc2c(C)nc3cc(-c4ccc(Cl)cc4)nn3c2C)n1	6	6	7	3	54*	3
Cc1ccc(C(=O)N2CCN(C3c4cccc5cccc(c45)C3NS(=O)(=O)c3ccccc3)CC2)cc1 (stereo not drawn)	0	50	-1	3	0	0
COc1cc2nc(C3CCC3)nc(N3CCN(c4ccccn4)CC3)c2cc1OC	-3	54*	-1	3	-21	.
COc1ccc(/C=N/NC(=S)Nc2ccccc2)cc1COc1ccc(F)cc1F	4	55*	9	2	3	2
Cc1nn(Cc2ccccc2)c(Cl)c1/C=N/NC(=O)CNc1cccc(C(F)(F)F)c1	-2	44	2	4	-5	0
COc1ccc(/C=C/CN2CCCC(C(=O)c3ccc(OC)c(F)c3)C2)cc1 (stereo not drawn)	-3	82*	2	2	-2	0
Cc1onc(-c2ccccc2)c1C(=O)Nc1cc(C(F)(F)F)ccc1N1CCOCC1	84*	24	81*	33*	70*	70*
Nc1ncnc(Nc2cc(Cl)cc(Cl)c2)c1[N+](=O)[O-]	-2	55*	10	2	-6	-1
O=C(Nc1ccc(F)cc1)OCCOc1ccc(Br)cc1	-3	.	4	.	.	0
Cc1c(Cl)c([N+](=O)[O-])nn1Cc1ccc(C(=O)N/N=C\c2cccc(Br)c2)o1	-4	55*	2	2	-12	.
CN(C)c1nc(-c2ccccc2)nc(-c2ccc(Cl)cc2)c1C#N	0	-1	6	3	7	4
O=C(NC(=S)Nc1nc2ccc(F)cc2s1)c1ccco1	0	39	-1	3	-107	0
CNc1ccc(/C=C2\CSc3ccccc3C2=O)cc1[N+](=O)[O-]	3	99*	4	24	-38	-3
Cc1ccc(C)c2[nH]c(=O)c(C(c3nnnn3C(C)(C)C)N3CC=C(c4ccc(F)cc4)CC3)cc12 (stereo not drawn)	-2	97*	2	3	0	-2
S=C(c1c[nH]c2ccc(Br)cc12)N1CCOCC1	1	6	3	2	1	-1
Cc1csc2ncnc(NCCc3ccccn3)c12	37*	26	77*	6	-20	2
NNC(=O)CS(=O)(=O)c1ccc(Cl)cc1	-4	.	-2	.	.	0
CN1/C(=C/C(=S)NC(=O)C2CCC2)C(C)(C)c2ccccc21	6	1	30*	3	-2	-4
O=C1NCC(O)=C1C=NC12CC3CC(CC(C3)C1)C2	-1	-9	6	6	4	.
CCC(C#CCN1CCOCC1)(CC)OCCC#N	0	-1	3	1	1	-6
SMILES	Ba/F3 V617F tox	L major viab	BaF3 tox	MT stabilizer	APP 5UTR inh	b-catenin transl
CCN(CCNC(=O)CS(=O)(=O)Cc1nc(-c2cccc(OC)c2)oc1C)c1ccccc1	-2	5	2	3	-4	-1
Cc1ccc(S(=O)(=O)N/N=C\c2ccc(C)o2)cc1	-3	-5	8	2	-10	.
O=C(COc1ccc(Cl)cc1Cl)N(c1ccccn1)C1CCCCC1	-2	24	5	2	-26	-2
CCC(C)(C)NC(=O)C(c1ccc(OC)cc1)N(CC1CCCO1)C(=O)CCC(=O)Nc1cc(C)on1 (stereo not drawn)	-2	-3	2	4	-1	.
Cc1ccc(NC(=O)CN(C)C(=O)CSc2nnnn2C)cc1	-2	.	8	.	.	0
Cc1ccccc1C1c2[nH]c3ccccc3c2CCN1Cc1cccn1-c1ncccn1 (stereo not drawn)	2	.	32*	.	.	1
COC(=O)[C@@]1(Cc2ccccc2)[C@@H]2C(=CC(=O)[C@H]2CC(=O)C(=O)N(C)C)CN1C(=O)c1ccccc1	-5	100*	-3	12	0	0
CC1CCN(c2cc(N3CCOCC3)c([N+](=O)[O-])cc2F)CC1	-3	0	0	1	-2	-1
COC(=O)Cn1c(=NC(=O)c2ccc([N+](=O)[O-])s2)sc2cc(Br)ccc21	-2	100*	4	6	0	0
CCC(CC)C(=O)NN(C(=O)c1ccncc1)C1CC(=O)N(c2ccccc2)C1=O (stereo not drawn)	-6	.	-1	.	.	0
Cc1cc(C)cc(Nc2c3c(nc4ncnn24)CCC3)c1	4	-1	7	12*	6	0
NCC(O)(c1ccc(Cl)cc1)c1ccc(Cl)cc1	2	94*	2	4	14	0
Cc1nc(NCc2ccccc2)c2cc[nH]c2n1	-4	.	-3	.	.	1
CC(=O)Nc1ccc(/C(C)=N/NS(=O)(=O)c2ccccc2)cc1	-1	-2	6	1	-1	2
S=c1[nH]nc(CCCc2n[nH]c(=S)o2)o1	-6	.	4	.	.	1
Cc1cc(Nc2cccc([N+](=O)[O-])c2)c2cccc(C)c2n1	-4	.	0	.	.	0
Cc1ccc(S(=O)(=O)[N-]c2nc3ccccc3nc2-n2cc[n+](Cc3ccccc3)c2)cc1	4	.	1	.	.	0
CCN1CCN(c2ncc3c(n2)CC(c2ccc(OC)c(OC)c2)CC3=O)CC1 (stereo not drawn)	5	99*	9	23	4	-1
O=C(c1ccc(Cl)nc1)N1CCN(S(=O)(=O)c2ccc(Cl)cc2)CC1	0	3	2	3	-5	3
COc1ccc2c(c1)[nH]c1c(N3CCN(Cc4ccc5c(c4)OCO5)CC3)ncnc12	40*	78*	37*	4	3	1
CCOC(=O)c1ccc2c(c1)nc(COc1ccc(OC)cc1)n2CC	-4	9	-1	3	-15	.
O=C(N/N=C/c1cc(Br)ccc1O)c1ccccc1Cl	-2	98*	3	9	41	-4
CCCN(CCC)CCNC(=O)C1CCN(Cc2nc(-c3ccc(Cl)cc3)oc2C)CC1	7	98*	19	3	16	-4
C/C(=C\C(=O)c1ccc(Br)cc1)Nc1ccc(Cl)cc1	2	-8	92*	3	-29	1
CCCS(=O)(=O)N1CCN(CCN2C(=O)c3cccc4cccc(c34)C2=O)CC1	-2	11	2	2	-2	1
Cc1ccc2nc(NC(=O)C3CCN(S(=O)(=O)c4cccnc4)CC3)sc2c1	4	36	5	6	6	0

Bioassay records (PubChem)
